Hits are enriched below; roughly 3% of the tested compounds scored in any of these assays.
HTR1E agonist: 5-HT1E receptor agonists, primary screen, cell-based, HTS; activation, % at 6 µM; 5-hydroxytryptamine receptor 1E (Homo sapiens), P28566; hit rate 0.69% among 65,000; CHO 5-HT1E Ga15 NFAT-bla reporter, FRET; 0% DMSO wells, 100% control agonist wells;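 active means activation above a set limit, the screen-wide mean activation plus 3 SD, cut at about 8.5% in these data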;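 further: 100% = positive control agonist at 1 µM giving full maximal response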
5-HT1A blocker: human 5-HT1a receptor antagonists, primary screen, cell-based, CHO, Ga15 NFAT-bla reporter. AID 612, 2007. 5-hydroxytryptamine receptor 1A (Homo sapiens), P08908. CHO 5-HT1a Ga15 NFAT-bla reporter, antagonist mode. inhibition, % at 10 µM. hit rate 0.68% among 62,000;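 active means inhibition above the mean of all tested compounds plus 3 SD, cut at about 43% in these data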;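 further: receptor stimulated by 5-CT agonist at 100 nM near EC80; beta-lactamase reporter measured by ratiometric fluorescence of a cleavable substrate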
Target sequence (P08908 whole entry, looked up): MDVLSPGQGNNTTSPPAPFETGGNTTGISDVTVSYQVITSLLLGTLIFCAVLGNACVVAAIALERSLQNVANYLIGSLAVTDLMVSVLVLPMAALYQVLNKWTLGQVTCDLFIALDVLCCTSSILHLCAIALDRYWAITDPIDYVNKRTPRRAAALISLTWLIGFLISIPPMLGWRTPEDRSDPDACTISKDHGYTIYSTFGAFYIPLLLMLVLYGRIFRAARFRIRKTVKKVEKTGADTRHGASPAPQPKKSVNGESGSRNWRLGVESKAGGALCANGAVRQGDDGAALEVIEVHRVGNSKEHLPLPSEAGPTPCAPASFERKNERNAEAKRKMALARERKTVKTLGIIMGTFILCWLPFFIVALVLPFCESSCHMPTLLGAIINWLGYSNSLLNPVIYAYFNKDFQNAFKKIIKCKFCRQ
HTR1E antagonist: 5-HT1E receptor antagonists, primary screen, cell-based, HTS; inhibition, % at 6 µM; CHO 5-HT1E Ga15 NFAT-bla reporter, FRET, antagonist; hit rate 0.99% among 65,000; AID 571, 2007; 5-hydroxytryptamine receptor 1E (Homo sapiens), P28566;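 active means inhibition above a set limit, the mean inhibition across every tested compound plus 3 SD, cut at about 29% in these data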;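 further: signal is the 460 over 535 nm emission ratio of beta-lactamase substrate; 0% = agonist plus DMSO wells and 100% = wells without agonist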
S1P1 ag-PAM: S1P1 agonists and agonism potentiators, primary screen, cell-based, primary and confirmation screens, CRE-bla reporter; hit rate 0.57% among 56,000; activation, % at 9.5 µM; S1P1 CRE-bla cells, forskolin, beta-lactamase FRET, potentiator mode; S1P1 agonist co-added at EC20, 2 nM; 100% = saturating reference agonist, 0% = basal;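 active means activation above a cutoff set at the mean activation of all tested compounds plus 3 SD, cut at about 54% in these data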;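 further: forskolin at 4 µM as EC80 and the EC20 agonist is SEW2871; 100% = SEW2871 at its EC100 plus forskolin at EC80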
HTR1A agonist: human 5-HT1a receptor agonists, primary screen, cell-based, CHO, Ga15 NFAT-bla reporter; 5-hydroxytryptamine receptor 1A (Homo sapiens), P08908; CHO 5-HT1a Ga15 NFAT-bla reporter, FRET ratio; 0% basal, 100% maximal reference agonist; activation, % at 10 µM; hit rate 0.56% among 65,000; AID 567, 2006;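 active means activation above the screen-wide mean activation plus 3 SD, cut at about 19% in these data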;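 further: 0% = DMSO wells and 100% = 5-CT at EC100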
S1P3 agonist: human S1P3 receptor agonists, primary screen, cell-based, primary and confirmation, NFAT-BLA reporter; AID 373, 2006; Sphingosine 1-phosphate receptor 3 (Homo sapiens), Q99500; S1P3 NFAT-BLA reporter cells, agonism, FRET ratio; relative to 1 µM S1P, basal subtracted; hit rate 0.1% among 60,000; activation, % at 4.5 µM;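 active means activation above the screen-wide mean plus 3 SD, cut at about 4.5% in these data, passing the limit was not always enough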
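material = human S1P3 NFAT-BLA reporter CHO cells | schedule = 4 h compound at 37 °C, 2 h substrate at RT | measured by = fluorescent BLA substrate, ex 405 nm, em 460/535 nm ratio | controls = 1 µM S1P reference | replication = primary once, confirmation triplicate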
The depositor's hits bear a star; . = no result given.

SMILES | HTR1E agonist | 5-HT1A blocker | HTR1E antagonist | S1P1 ag-PAM | HTR1A agonist | S1P3 agonist
CC1Cc2ccccc2N1C(=O)CSc1nnnn1Cc1ccccc1 (stereo unspecified) | -0.6 | 2.1 | 7.2 | -6.0 | -1.8 | -0.4
Cc1sc(-n2c(C)cc(/C=N/n3cnnc3)c2C)c(C#N)c1C | 0.0 | . | 11.7 | 7.5 | -1.3 | -1.3
COc1cc(-c2nnc3sc(-c4cccs4)nn23)cc(OC)c1OC | -0.3 | -20.0 | 37.7* | -3.2 | 4.9 | 1.4
O=C(Nc1cccc(-c2cn3ccsc3n2)c1)c1ccccc1 | 82.7* | 1.9 | 4.5 | -8.6 | -1.0 | -0.1
O=C(C1CCN(S(=O)(=O)c2cccc3cccnc23)CC1)N1CCN(C2CCCC2)CC1 | 0.3 | 1.6 | 0.8 | 0.4 | -0.9 | -0.3
O=C(Cn1cc(C(=O)c2cccs2)c2ccccc21)NCc1ccc2c(c1)OCO2 | -0.4 | 5.0 | -14.7 | 19.5 | -2.7 | -0.7
CC(=O)CC1OC(=O)C(Br)=C1NCc1ccccc1 (stereo unspecified) | 0.5 | 68.6* | 12.6 | -40.2 | -1.1 | -0.7
CC1CCc2nn(CC(=O)NC3CCCC3)cc2C1 (stereo unspecified) | 0.1 | -12.6 | -8.2 | -6.6 | 40.0* | 0.3
COc1ccc(C2C=C(c3ccccc3)Nc3nc(CCCO)nn32)cc1 (stereo unspecified) | -0.4 | 13.0 | 24.3 | 8.0 | -1.8 | -0.1
O=C(NC1CCCCC1)C(c1ccco1)N(Cc1ccco1)C(=O)c1ccco1 (stereo unspecified) | -0.7 | 48.7* | -4.7 | 8.9 | 1.4 | -1.3
CCC(=O)Nc1cc(C)c(NC(=O)c2ccco2)cn1 | -0.4 | 2.8 | 1.4 | . | 1.5 | .
CCOC(=O)c1c(NC(=O)c2nn(CC)cc2Br)c(C#N)nn1-c1ccccc1 | 0.0 | 4.5 | 17.5 | -25.4 | 1.7 | -1.5
COc1ccccc1N=c1oc2cc(O)ccc2cc1C(N)=O | 18.8* | -92.1 | -24.6 | -52.0 | 44.7* | 1.5
O=C(CCSc1nnc2scc(-c3ccccc3)n12)NCc1ccc2c(c1)OCO2 | -1.1 | 3.2 | 17.9 | -37.7 | 1.1 | 0.0
CCC(=O)Nc1nonc1-c1nc2ccccc2n1Cc1ccc(Cl)c(Cl)c1 | -0.1 | -7.3 | 2.0 | -6.7 | -4.7 | -1.6
CC1CCN(C2CC(=O)N(c3ccc(Br)cc3Br)C2=O)CC1 (stereo unspecified) | 0.7 | 16.3 | -4.6 | . | -1.1 | .
CCCc1cc(NCCN2CCOCC2)n2c(nc3ccccc32)c1C#N | -0.5 | . | -3.1 | -6.1 | 5.6 | -1.7
COc1ccc(Cn2nnnc2C(c2cccs2)N2CCN(c3ccccc3)CC2)cc1 (stereo unspecified) | -0.4 | 43.9* | 7.2 | 18.3 | -1.1 | -1.5
Cc1ccc(S(=O)(=O)N2CCSC2c2ccco2)cc1 (stereo unspecified) | 0.1 | 7.2 | 9.7 | 7.4 | 1.2 | -1.2
CCN=c1scc(-c2ccc3c(c2)NC(=O)CO3)n1N=C1CCCC1 | 0.5 | -0.9 | 1.1 | 63.5* | -2.5 | -0.7
CN(C)S(=O)(=O)c1ccc(S(=O)(=O)N(Cc2ccccn2)Cc2ccco2)cc1 | -0.9 | 9.5 | 11.0 | 9.7 | 0.6 | -1.0
CSCCC(C(=O)Nc1ccc2c(c1)OCO2)N1C(=O)c2ccccc2C1=O (stereo unspecified) | -0.3 | 7.3 | 5.5 | . | -3.6 | .
COCc1nnc(NS(=O)(=O)c2ccc(Br)cc2)s1 | -0.1 | -13.9 | -4.5 | -12.7 | -0.8 | -0.3
O=C(Nc1cccc(O)c1)c1cc(S(=O)(=O)N2CCCC2)ccc1Cl | -0.8 | 5.5 | 3.9 | . | -3.3 | .
COc1ccc(N2C(=O)CCC(C(=O)Nc3cccc(C)n3)C2c2ccc(OC)c(OC)c2)cc1 (stereo unspecified) | -1.9 | -0.3 | 11.9 | . | 28.9* | .
SMILES | HTR1E agonist | 5-HT1A blocker | HTR1E antagonist | S1P1 ag-PAM | HTR1A agonist | S1P3 agonist
c1ccc(-c2nc(-n3ccnc3)nc(-n3ccnc3)n2)cc1 | 0.7 | -9.4 | 5.8 | -45.2 | -2.1 | -0.2
COc1ccccc1N1CCN(C(=O)CSc2nc(-c3ccccc3)cc(=O)[nH]2)CC1 | 15.3* | -1.8 | -10.6 | 3.1 | 8.7 | 0.1
CCOCCCNC(=O)Cn1cc2c(n1)CCCC2 | -0.6 | 15.2 | -7.2 | -24.3 | 36.3* | 0.0
CN(C)c1ccc(-c2nn3c(-c4ccccc4Cl)nnc3s2)cc1 | 2.1 | 44.8* | 75.3* | -52.8 | 2.5 | -0.9
OC(COc1ccc(C2C=CCC2)cc1)CN1CCCCC1 (stereo unspecified) | 1.6 | -30.0 | -3.8 | . | 1.1 | -1.0
COc1ccc(OC)c(Nc2cc(-c3ccccc3)nc(N)n2)c1 | -0.9 | 62.8* | 70.3* | -37.7 | -4.3 | -1.9
O=c1cc(CSc2ccc(S(=O)(=O)N3CCCCC3)cn2)nc2sccn12 | -0.6 | -8.4 | 0.2 | 4.5 | 0.7 | 0.9
Cc1ccc(OCc2nc(C#N)c(N3CCN(Cc4ccccc4)CC3)o2)cc1 | -0.6 | 49.9* | 9.2 | 18.3 | -2.5 | -2.1
COc1ccc(C2=NOC(C(=O)NCc3ccc(F)cc3)C2)cc1 (stereo unspecified) | -0.3 | 40.5 | 56.3* | 11.6 | -1.9 | 0.0
Cc1cccc(-c2nc(C#N)c(NC3CCCCC3)o2)c1 | -0.4 | . | 55.0* | 68.5* | -1.1 | -3.6
N#Cc1nc(COc2ccccc2)oc1N1CCN(Cc2ccccc2)CC1 | -2.4 | 45.7* | 5.2 | 3.1 | -4.8 | -1.3
OCCCc1nc2n(n1)C(c1ccccc1)C=C(c1ccccc1)N2 (stereo unspecified) | 0.0 | 0.4 | 29.6* | -7.4 | -2.4 | 0.1
CC1CC(C)CN(c2nc3c(c(=O)[nH]c(=O)n3C)n2CCSc2nc3ccccc3o2)C1 (stereo unspecified) | -0.7 | 10.8 | 7.5 | -17.8 | -0.5 | -0.9
O=C(NC1CCCC1)C(c1ccsc1)N(Cc1ccco1)C(=O)Cc1cccs1 (stereo unspecified) | -0.4 | 58.1* | 6.4 | 2.6 | -1.1 | 0.1
Cc1cc(/C=N/n2cnnc2)c(C)n1-c1cccc(Cl)c1 | -0.7 | -1.3 | -3.4 | -10.1 | -0.9 | 0.7
O=C(CC1Oc2ccccc2NC1=O)NCc1ccccc1 (stereo unspecified) | 0.3 | -6.4 | 1.9 | -0.5 | -1.5 | -0.9
O=C(NC1CCCCC1)C(c1ccco1)N(Cc1cccs1)C(=O)Cn1nnc2ccccc21 (stereo unspecified) | -0.7 | 46.4* | 7.5 | -20.3 | -3.3 | -0.5

Screens from PubChem.
